# Sampled rows, rich in hits. Any-hit rate of the full collection: about 2.9%.
# SIRT5 block = SIRT5 desuccinylase inhibitors, primary screen, biochemical, fluorescence imaging, single point, set 5; inhibition, % at 15 µM; Purified SirT5, succinyl-peptide AMC, trypsin-coupled fluorescence; NAD-dependent protein deacylase sirtuin-5, mitochondrial (Homo sapiens), Q9NXA8; 330,000 tested, 1.1% active; in the data active means inhibition above about 15%; inconclusive means no clear call, values can overlap the other calls
# Target sequence (Q9NXA8 whole entry, looked up): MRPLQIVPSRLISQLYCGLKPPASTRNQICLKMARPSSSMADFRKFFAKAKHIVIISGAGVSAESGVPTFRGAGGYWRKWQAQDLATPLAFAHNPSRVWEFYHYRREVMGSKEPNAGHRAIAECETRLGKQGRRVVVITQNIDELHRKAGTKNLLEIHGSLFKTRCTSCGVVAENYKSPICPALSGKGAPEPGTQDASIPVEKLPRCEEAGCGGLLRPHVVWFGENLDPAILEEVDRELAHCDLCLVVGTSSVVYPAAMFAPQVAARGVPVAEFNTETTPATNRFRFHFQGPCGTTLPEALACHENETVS
# S100A4 inh HTS = inhibitors of S100A4-myosin IIA peptide binding, primary screen, biochemical, fluorescence polarization, TAMRA-MyoIIA peptide; inhibition, % at 10.7 µM; 360,000 tested, 0.14% active; Protein S100-A4 (Homo sapiens), P26447;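 active means mean inhibition of at least 70% across replicates, with every replicate also reaching that level; inconclusive means mean inhibition reaches 70% but some replicates fall short; inactive means mean inhibition below 70%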
# Target sequence (P26447 whole entry, looked up): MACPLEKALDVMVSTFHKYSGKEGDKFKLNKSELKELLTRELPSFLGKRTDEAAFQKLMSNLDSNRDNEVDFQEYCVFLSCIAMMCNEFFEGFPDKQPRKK
#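 Compound dosing: one dose per compound; test system: human S100A4 monomer with TAMRA-labelled myosin IIA peptide; probe or stimulus: TAMRA-labelled myosin IIA heavy-chain peptide probe, 5 nM; medium: HEPES buffer with Ca2+, pH 7.2; schedule: 5 min incubation before reading; benchmarks: neutral control DMSO, positive control TFP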
# DENV2 CPE rescue = inhibitors of DENV2 cytopathic effect, primary screen, cell-based, plate reader, single concentration | AID 651640, 2012 | 350,000 tested, 1.7% active | CPE inhibition, % at 9.99 µM | DENV2-infected cells, cytopathic effect rescue; in the data active means CPE inhibition above about 20%, passing the limit was not always enough; inconclusive means no clear call, values can overlap the other calls; tested in BHK-21 cells;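 further: 0% = median of neutral control wells and 100% = median of positive control wells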
# CAL PDZ FP-1 = untagged CAL PDZ binding inhibitors, primary screen, biochemical, fluorescence polarization, HTS; Golgi-associated PDZ and coiled-coil motif-containing protein (Homo sapiens), Q9HD26; purified CAL PDZ, TMR-peptide fluorescence polarization, 1 h; inhibition, % at 24.9 µM; 300,000 tested, 0.92% active;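 active means mean inhibition of at least 30% with at least half of replicates also reaching 30%; inconclusive means no clear call, values can overlap the other calls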;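 further: 0% = DMSO neutral control and 100% = excess unlabeled competitor peptide PRC23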
# ERAP1 HTS inh = human ERAP1 aminopeptidase inhibitors, primary screen, biochemical, single point, plate reader; Endoplasmic reticulum aminopeptidase 1 (Homo sapiens), Q9NZ08; recombinant ERAP1, Leu-AMC fluorescence, 60 min; inhibition, % at 10.7 µM; 340,000 tested, 0.15% active; AID 652197, 2013;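 active means mean replicate inhibition of at least 30%, or all replicates individually reaching that 30% level; inactive means mean below 30% and not every replicate reaching it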;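 further: 0% = neutral control wells and 100% = L-leucinethiol positive control wells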
# CAL PDZ FP-2 = CAL PDZ peptide-binding inhibitors, primary screen, biochemical, fluorescence polarization, Cer-tagged CAL PDZ, HTS; Golgi-associated PDZ and coiled-coil motif-containing protein (Homo sapiens), Q9HD26; purified CAL PDZ, TMR-peptide fluorescence polarization, 1 h; inhibition, % at 20 µM; 330,000 tested, 0.02% active; AID 504414, 2011;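 active means highest replicate inhibition of at least 40%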;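 further: plate controls were DMSO neutral control wells for no effect and unlabeled competitor peptide control wells for full effect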
#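 Read-out basis: mP drop reported as inhibition | Assay system: Tagged CAL PDZ protein CerCALP, purified | Benchmarks: Unlabelled peptide for full inhibition, DMSO wells as neutral | Schedule: 1 h incubation at room temperature before polarization reading | Buffer or medium: Sodium phosphate/NaCl buffer pH 7.4 with TCEP, IgG, Thesit | Doses: Single point, 20 µM | Measured by: Fluorescence polarization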
# Starred values were filed as active, the others as inactive; ? = inconclusive; / = no result given.
SMILES,SIRT5 block,S100A4 inh HTS,DENV2 CPE rescue,CAL PDZ FP-1,ERAP1 HTS inh,CAL PDZ FP-2
C[C@@H]1CCCCO[C@H](CN(C)C(=O)Nc2ccc(C(F)(F)F)cc2)[C@H](C)CN([C@@H](C)CO)C(=O)c2cc(NC(=O)c3ccncc3)ccc2O1,5.5,2.1,21.9*,/,0.2,/
CCC(=O)N1C[C@@H]2[C@H](c3ccccc31)[C@H](CO)N2Cc1cc(F)ccc1F,1.1,4.0,?,/,-3.0,/
C[C@H](CO)N1C[C@H](C)[C@@H](CN(C)C(=O)Nc2cccc3ccccc23)Oc2ccc(NC(=O)Cn3cnnn3)cc2C1=O,4.3,7.5,/,/,0.7,/
Cc1ncc([N+](=O)[O-])n1CC(=O)Nc1ccc(F)c(F)c1,1.0,1.8,35.2*,-1.6,-4.4,0.0
O=C(NC1CCC1)[C@@H]1[C@@H](CO)[C@@H]2Cn3c(ccc(C4=CCCCC4)c3=O)[C@@H]2N1C(=O)C1CCOCC1,-12.9,-5.9,55.7*,/,-2.7,/
COCC(=O)Nc1ccc2c(c1)C(=O)N(C)[C@H]1CC[C@@H](CC(=O)NC3CCCC3)O[C@@H]1CO2,/,/,-2.4,/,/,/
N#C[C@H]1[C@H](c2ccc(-c3cccc(F)c3)cc2)[C@H](CO)N1C(=O)c1cccnc1,-5.5,20.4,?,/,-0.3,/
O=C(O)Cn1c(-c2ccccc2)cc2ccccc21,-5.5,4.2,-3.4,62.0*,-0.3,0.1
C[C@H]1CN([C@@H](C)CO)S(=O)(=O)c2ccc(C#CCN(C)C)cc2O[C@H]1CN(C)C(=O)C1CCC1,-1.3,-0.9,28.7*,/,-0.5,/
C[C@H]1CN([C@@H](C)CO)C(=O)c2cc(NC(=O)CCCCCC(=O)Nc3ccccc3N)ccc2O[C@H]1CN(C)S(=O)(=O)c1cccs1,-1.5,98.3*,0.3,/,1.0,/
Cc1noc(C)c1NC(=O)Nc1ccc2c(c1)C(=O)N([C@H](C)CO)C[C@H](C)[C@H](CN(C)C(=O)c1ccccc1)OCCCC[C@H](C)O2,-2.8,-15.3,39.3*,/,-0.4,/
CS(=O)(=O)Nc1ccc2c(c1)[C@H]1C[C@H](CC(=O)NCc3ccc(Cl)cc3)O[C@H](CO)[C@H]1O2,0.3,2.1,8.7,/,0.1,/
CC(C)Cn1c(=S)[nH]c2cc(C(=O)NCc3ccccc3F)ccc2c1=O,1.6,1.9,62.1*,-3.3,-0.7,-0.2
COCC#Cc1cnc2c(c1)C(=O)N([C@@H](C)CO)C[C@H](C)[C@@H](CN(C)C)O2,5.2,0.4,3.4,/,2.3,/
O=C(C1CCCC1)N1C[C@H]2[C@@H](c3ccccc31)[C@H](CO)N2C(=O)c1ccccc1,-9.7,1.8,-10.2,/,-0.3,/
Cc1nc(SCc2cccc(C(=O)O)c2)nc2c1CCCC2,52.1*,1.8,?,-2.1,-3.8,-0.3
O=C(NC1CCCCC1)N[C@H]1CC[C@@H](CC(=O)N2CCOCC2)O[C@H]1CO,-0.9,0.1,?,/,-4.2,/
CCC(=O)N1CC2(C1)CN(C(=O)CN1CCOCC1)[C@@H](CO)c1c2c2ccc(OC)cc2n1C,4.1,-1.3,19.8,/,-2.1,/
Cc1ccc(/C(=N\S(=O)(=O)c2ccc(Br)cc2)Nc2ccccc2C)cc1,-4.0,-1.7,-4.2,64.9*,-7.9,-0.5
COC(=O)C1=CO[C@@H](O[C@@H]2O[C@H](CO)[C@@H](O)[C@H](O)[C@H]2O)C2C1CC(O)O[C@H]2C (some centres undefined),/,3.4,23.1*,-2.5,/,-1.1
COc1ccc(-c2nc3scc(-c4ccc(OC)c(OC)c4)c3c(=O)o2)cc1,/,/,/,0.1,/,0.4
CN1c2ccc(Br)cc2[C@@H]2[C@@H](CCN2C(=O)Nc2ccc(F)cc2)[C@H]1CO,4.0,1.0,-4.4,/,1.9,/
C[C@H](CO)N1C[C@H](C)[C@H](CN(C)Cc2ccncc2)Oc2ccc(NS(=O)(=O)c3ccccc3)cc2CC1=O,-11.9,-9.5,-5.2,/,1.1,/
O=C(C[C@H]1CC[C@@H](NC(=O)CC2CC2)[C@@H](CO)O1)NCc1ccc(Cl)cc1,1.9,-23.3,16.9,/,5.3,/
Cc1cccc(NC(=S)N2CCCCCC2)c1C,-1.1,-2.8,54.8*,-3.5,0.5,-1.6
SMILES,SIRT5 block,S100A4 inh HTS,DENV2 CPE rescue,CAL PDZ FP-1,ERAP1 HTS inh,CAL PDZ FP-2
O=C(CSc1nnc(CNC(=O)c2cccs2)o1)Nc1ccccc1,-4.5,0.4,/,-3.8,2.0,-0.8
NC(=O)c1cccc(-c2csc(C(O)c3cccc(Cl)c3)n2)c1 (centres undefined),/,-7.1,3.5,/,-0.2,/
Cc1noc(C)c1NC(=O)Nc1ccc2c(c1)C(=O)N([C@@H](C)CO)C[C@H](C)[C@@H](CN(C)C(=O)CCCN(C)C)OCCCC[C@@H](C)O2,-2.6,-4.0,86.3*,/,1.0,/
Cc1ccc(C(=O)N2CCN(c3ccccc3)CC2)cc1NC(=O)c1ccco1,0.1,-1.4,1.5,-5.4,-2.9,-1.6
O=C(CCN1C(=O)/C(=C/c2ccc3c(c2)OCO3)SC1=S)NNC(=O)c1cccnc1,-1.1,-4.3,46.7*,3.2,-0.9,1.1
C[C@@H]1CN([C@@H](C)CO)C(=O)c2cc(NC(=O)Cc3ccccc3)ccc2O[C@H]1CN(C)Cc1ccc(Oc2ccccc2)cc1,11.0,-10.9,-2.5,/,-1.6,/
Cc1ccc(N=C2C(=O)Nc3ccc(Br)cc32)cc1,15.3*,-2.0,0.5,-0.2,2.4,/
Cc1noc(C)c1S(=O)(=O)Nc1ccc2c(c1)C(=O)N([C@@H](C)CO)C[C@H](C)[C@H](CN(C)C(=O)C1CCCCC1)OCCCC[C@@H](C)O2,-2.6,12.5,-9.8,/,-3.4,/
CCC(=O)N1CC2(C1)[C@@H](c1ccc(-c3ccccc3C)cc1)[C@@H](CO)N2C(C)=O,1.0,-3.4,-5.7,/,-0.8,/
CCc1nc(SCc2ccc(Cl)cc2)n[nH]1,0.7,-3.8,0.9,0.3,4.9,-2.8
CC(=O)Nc1cccc(/C(C)=N/NC(=O)c2cccc(S(=O)(=O)N3CCCC3)c2)c1,/,-0.6,25.0*,/,-0.7,/
Cc1nn(CC(=O)NCCCN2CCC(Cc3ccccc3)CC2)c(=O)c2cc(-c3ccccc3)nn12,25.1*,-3.9,11.8,-2.1,0.3,-1.0
Cc1cc(=O)n2nc(N3CCC(C(=O)NCCc4ccc(Cl)cc4)CC3)sc2n1,0.2,-4.2,4.9,68.3*,0.3,-0.6
Clc1c(Cl)c(Cl)c2n[nH]nc2c1Cl,1.0,-4.0,-3.5,79.2*,2.7,-1.9
CO[C@H]1CN(C)C(=O)c2cc(NC(=O)c3ccc4c(c3)OCO4)ccc2OC[C@@H](C)N(CCC(F)(F)F)C[C@@H]1C,/,9.6,-8.6,/,0.5,/
